Measured values from ChEMBL document CHEMBL3352173, “Optimization of pyrrolamide topoisomerase II inhibitors toward identification of an antibacterial clinical candidate (AZD5099)” (J Med Chem, 2014).
In brackets after ≈: the same amount, converted by molar mass.

Experiments:
DNA gyrase subunit B = DNA gyrase subunit B (Staphylococcus aureus, UniProt P0A0K8); assay: Inhibition of ATPase activity of Staphylococcus aureus GyrB
Procedure, shortened: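 IC50 was determined against S. aureus GyrB in the routine screening assay. The enzyme concentration limits resolution below 10 nM.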

Streptococcus pneumoniae = assay: Antibacterial activity against Streptococcus pneumoniae by broth microdilution/CLSI method; assay type: functional; settings: Streptococcus pneumoniae; read-out: MIC
[1] = Ratio of MIC for methicillin, quinolone-resistant Staphylococcus aureus to fraction unbound in human plasma; assay type: ADME
Streptococcus pyogenes = assay: Antimicrobial activity against Streptococcus pyogenes by broth microdilution/CLSI method; assay type: functional
[2] = Clearance in rat at 10 mg/kg, iv; assay type: ADME, organism-based; design: dose 10 mg/kg, route intravenous; settings: in vivo
Moraxella catarrhalis = assay: Antimicrobial activity against Moraxella catarrhalis by broth microdilution/CLSI method; assay type: functional; settings: Moraxella catarrhalis; read-out: MIC
Staphylococcus aureus [3] = assay: Antimicrobial activity against methicillin-sensitive Staphylococcus aureus by broth microdilution/CLSI method; assay type: functional; settings: Staphylococcus aureus; read-out: MIC
Staphylococcus aureus [4] = assay: Antimicrobial activity against methicillin, quinolone-resistant Staphylococcus aureus by broth microdilution/CLSI method; assay type: functional; settings: Staphylococcus aureus; read-out: MIC
Escherichia coli [5] = assay: Antimicrobial activity against wild-type Escherichia coli Eco523 by broth microdilution/CLSI method; assay type: functional; settings: Escherichia coli, Eco523; read-out: MIC
[6] = Percentage unbound in human plasma; assay type: ADME, cell-free
Escherichia coli [7] = assay: Antimicrobial activity against Escherichia coli tolC- by broth microdilution/CLSI method; assay type: functional; settings: Escherichia coli; read-out: MIC
Haemophilus influenzae = assay: Antimicrobial activity against Haemophilus influenzae by broth microdilution/CLSI method; assay type: functional; settings: Haemophilus influenzae; read-out: MIC
[8] = Solubility of the compound; assay type: physicochemical
[9] = Octanol-phosphate buffer distribution coefficient, log D of the compound at pH 7.4 by shake flask method; assay type: physicochemical

Chain of DNA gyrase subunit B (P0A0K8 whole entry): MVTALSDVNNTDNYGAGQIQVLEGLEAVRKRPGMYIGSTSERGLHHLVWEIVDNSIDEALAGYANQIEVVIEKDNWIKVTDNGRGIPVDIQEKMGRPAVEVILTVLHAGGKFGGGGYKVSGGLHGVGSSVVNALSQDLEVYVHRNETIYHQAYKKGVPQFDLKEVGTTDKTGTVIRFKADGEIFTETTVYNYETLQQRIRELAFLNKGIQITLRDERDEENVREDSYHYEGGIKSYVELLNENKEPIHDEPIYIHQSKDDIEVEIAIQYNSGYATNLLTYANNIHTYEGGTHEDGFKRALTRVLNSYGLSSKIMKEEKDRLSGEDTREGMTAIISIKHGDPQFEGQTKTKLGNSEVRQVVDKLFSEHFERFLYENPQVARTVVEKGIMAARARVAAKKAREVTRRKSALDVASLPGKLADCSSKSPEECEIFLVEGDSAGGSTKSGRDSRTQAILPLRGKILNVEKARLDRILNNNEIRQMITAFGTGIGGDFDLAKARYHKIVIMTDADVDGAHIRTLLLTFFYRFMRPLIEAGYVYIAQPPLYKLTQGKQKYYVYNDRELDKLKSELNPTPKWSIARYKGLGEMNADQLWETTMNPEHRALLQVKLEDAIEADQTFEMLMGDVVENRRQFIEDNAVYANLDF

CO[C@H]1CN(c2nc(C(=O)NC[C@H](C)OC)c(C(=O)O)s2)CC[C@H]1NC(=O)c1[nH]c(C)c(Cl)c1Cl
IC50 (DNA gyrase subunit B): < 10 nM | MIC (Streptococcus pneumoniae): 0.016 µg/mL (≈ 0.0292 µM) | Ratio [1]: 1.1 | MIC (Streptococcus pyogenes): < 0.008 µg/mL | clearance [2]: 13 mL/min/kg | MIC (Moraxella catarrhalis): < 0.008 µg/mL | MIC (Staphylococcus aureus [3]): 0.031 µg/mL (≈ 0.0565 µM) | MIC (Staphylococcus aureus [4]): 0.031 µg/mL (≈ 0.0565 µM) | MIC (Escherichia coli [5]): > 8 µg/mL | fraction unbound [6]: 0.027 | MIC (Escherichia coli [7]): 0.5 µg/mL (≈ 0.912 µM) | MIC (Haemophilus influenzae): 0.13 µg/mL (≈ 0.237 µM)

CO[C@H]1CN(c2nc(C(=O)NN3CCOCC3)c(C(=O)O)s2)CC[C@H]1NC(=O)c1[nH]c(C)c(Cl)c1Cl
IC50 (DNA gyrase subunit B): < 10 nM | MIC (Streptococcus pneumoniae): 0.25 µg/mL (≈ 0.445 µM) | Ratio [1]: 56 | solubility [8]: > 1000 µM | MIC (Streptococcus pyogenes): 0.25 µg/mL (≈ 0.445 µM) | MIC (Moraxella catarrhalis): 0.35 µg/mL (≈ 0.623 µM) | MIC (Staphylococcus aureus [3]): 2 µg/mL (≈ 3.56 µM) | MIC (Staphylococcus aureus [4]): 4 µg/mL (≈ 7.12 µM) | MIC (Escherichia coli [5]): > 64 µg/mL | fraction unbound [6]: 0.071 | MIC (Escherichia coli [7]): 1 µg/mL (≈ 1.78 µM) | MIC (Haemophilus influenzae): 1.4 µg/mL (≈ 2.49 µM) | logD [9]: -0.15

CNC(=O)c1sc(N2CC[C@@H](NC(=O)c3[nH]c(C)c(Cl)c3Cl)[C@@H](OC)C2)nc1C(=O)O
IC50 (DNA gyrase subunit B): < 10 nM | MIC (Streptococcus pneumoniae): > 32 µg/mL | Ratio [1]: > 200 | solubility [8]: > 1000 µM | MIC (Staphylococcus aureus [4]): 2 µg/mL (≈ 4.08 µM) | MIC (Escherichia coli [5]): > 64 µg/mL | fraction unbound [6]: < 0.01 | MIC (Escherichia coli [7]): 2 µg/mL (≈ 4.08 µM)

CO[C@H]1CN(c2nc(-c3ncc[nH]3)c(C(=O)O)s2)CC[C@H]1NC(=O)c1[nH]c(C)c(Cl)c1Cl
IC50 (DNA gyrase subunit B): < 10 nM | MIC (Streptococcus pneumoniae): < 0.06 µg/mL | Ratio [1]: 100 | solubility [8]: < 1 µM | MIC (Streptococcus pyogenes): 0.08 µg/mL (≈ 0.16 µM) | MIC (Moraxella catarrhalis): < 0.06 µg/mL | MIC (Staphylococcus aureus [3]): 0.63 µg/mL (≈ 1.26 µM) | MIC (Staphylococcus aureus [4]): 1 µg/mL (≈ 2 µM) | MIC (Escherichia coli [5]): > 64 µg/mL | fraction unbound [6]: < 0.01 | MIC (Escherichia coli [7]): < 0.06 µg/mL | MIC (Haemophilus influenzae): 1 µg/mL (≈ 2 µM) | logD [9]: > 2.5

COCc1nc(N2CC[C@@H](NC(=O)c3[nH]c(C)c(Cl)c3Cl)[C@@H](OC)C2)sc1C(=O)O
IC50 (DNA gyrase subunit B): < 10 nM | MIC (Streptococcus pneumoniae): 0.12 µg/mL (≈ 0.251 µM) | Ratio [1]: 29 | solubility [8]: > 1000 µM | MIC (Moraxella catarrhalis): 0.063 µg/mL (≈ 0.132 µM) | MIC (Staphylococcus aureus [3]): 0.5 µg/mL (≈ 1.05 µM) | MIC (Staphylococcus aureus [4]): 1 µg/mL (≈ 2.09 µM) | MIC (Escherichia coli [5]): > 8 µg/mL | fraction unbound [6]: 0.034 | MIC (Escherichia coli [7]): 0.5 µg/mL (≈ 1.05 µM) | MIC (Haemophilus influenzae): 0.35 µg/mL (≈ 0.733 µM) | logD [9]: 0.44

CO[C@H]1CN(c2nc(C(=O)N(C)C)c(C(=O)O)s2)CC[C@H]1NC(=O)c1[nH]c(C)c(Cl)c1Cl (racemic)
IC50 (DNA gyrase subunit B): < 10 nM | MIC (Streptococcus pneumoniae): 4 µg/mL (≈ 7.93 µM) | Ratio [1]: > 62 | solubility [8]: > 1000 µM | MIC (Moraxella catarrhalis): 2 µg/mL (≈ 3.97 µM) | MIC (Staphylococcus aureus [3]): 8 µg/mL (≈ 15.9 µM) | MIC (Staphylococcus aureus [4]): > 8 µg/mL | MIC (Escherichia coli [5]): > 8 µg/mL | fraction unbound [6]: 0.13 | MIC (Escherichia coli [7]): 2 µg/mL (≈ 3.97 µM) | MIC (Haemophilus influenzae): 8 µg/mL (≈ 15.9 µM) | logD [9]: -1

CO[C@H]1CN(c2nc(CO)c(C(=O)O)s2)CC[C@H]1NC(=O)c1[nH]c(C)c(Cl)c1Cl (racemic)
IC50 (DNA gyrase subunit B): < 10 nM | MIC (Streptococcus pneumoniae): 2 µg/mL (≈ 4.32 µM) | Ratio [1]: 17 | MIC (Moraxella catarrhalis): 1 µg/mL (≈ 2.16 µM) | MIC (Staphylococcus aureus [3]): > 8 µg/mL | MIC (Escherichia coli [5]): > 8 µg/mL | fraction unbound [6]: 0.029 | MIC (Escherichia coli [7]): 1 µg/mL (≈ 2.16 µM) | MIC (Haemophilus influenzae): 8 µg/mL (≈ 17.3 µM) | logD [9]: -0.27

CO[C@H]1CN(c2nc(-c3cn(C)cn3)c(C(=O)O)s2)CC[C@H]1NC(=O)c1[nH]c(C)c(Cl)c1Cl
IC50 (DNA gyrase subunit B): < 10 nM | MIC (Streptococcus pneumoniae): < 0.06 µg/mL | Ratio [1]: 6.8 | solubility [8]: 3 µM (≈ 1.54 µg/mL) | MIC (Streptococcus pyogenes): < 0.06 µg/mL | MIC (Moraxella catarrhalis): < 0.06 µg/mL | MIC (Staphylococcus aureus [3]): 0.13 µg/mL (≈ 0.253 µM) | MIC (Staphylococcus aureus [4]): 0.13 µg/mL (≈ 0.253 µM) | MIC (Escherichia coli [5]): 16 µg/mL (≈ 31.2 µM) | fraction unbound [6]: 0.019 | MIC (Escherichia coli [7]): < 0.06 µg/mL | MIC (Haemophilus influenzae): 2 µg/mL (≈ 3.9 µM) | logD [9]: 2.5

CO[C@H]1CN(c2nc(-c3nccs3)c(C(=O)O)s2)CC[C@H]1NC(=O)c1[nH]c(C)c(Cl)c1Cl
IC50 (DNA gyrase subunit B): < 9.8 nM | MIC (Streptococcus pneumoniae): < 0.06 µg/mL | Ratio [1]: < 6.3 | solubility [8]: 16 µM (≈ 8.26 µg/mL) | MIC (Streptococcus pyogenes): < 0.06 µg/mL | MIC (Moraxella catarrhalis): < 0.06 µg/mL | MIC (Staphylococcus aureus [3]): < 0.06 µg/mL | MIC (Escherichia coli [5]): 8 µg/mL (≈ 15.5 µM) | fraction unbound [6]: < 0.01 | MIC (Escherichia coli [7]): 0.13 µg/mL (≈ 0.252 µM) | MIC (Haemophilus influenzae): 0.13 µg/mL (≈ 0.252 µM) | logD [9]: 3.6

CO[C@H]1CN(c2nc(C(=O)NCCN3CCCC3=O)c(C(=O)O)s2)CC[C@H]1NC(=O)c1[nH]c(C)c(Cl)c1Cl
IC50 (DNA gyrase subunit B): < 10 nM | MIC (Streptococcus pneumoniae): < 0.06 µg/mL | Ratio [1]: 18 | solubility [8]: 870 µM (≈ 511 µg/mL) | MIC (Streptococcus pyogenes): < 0.06 µg/mL | MIC (Moraxella catarrhalis): < 0.063 µg/mL | MIC (Staphylococcus aureus [3]): 0.35 µg/mL (≈ 0.596 µM) | MIC (Staphylococcus aureus [4]): 1.4 µg/mL (≈ 2.38 µM) | MIC (Escherichia coli [5]): 64 µg/mL (≈ 109 µM) | fraction unbound [6]: 0.076 | MIC (Escherichia coli [7]): 0.71 µg/mL (≈ 1.21 µM) | MIC (Haemophilus influenzae): 0.5 µg/mL (≈ 0.851 µM)

CO[C@H]1CN(c2nc(-c3cncc(NCCN4CCN(C)CC4)n3)c(C(=O)O)s2)CC[C@H]1NC(=O)c1[nH]c(C)c(Cl)c1Cl
IC50 (DNA gyrase subunit B): 1.2 nM | MIC (Streptococcus pneumoniae): 0.011 µg/mL (≈ 0.0169 µM) | Ratio [1]: 21 | solubility [8]: 36 µM (≈ 23.5 µg/mL) | MIC (Streptococcus pyogenes): 0.031 µg/mL (≈ 0.0475 µM) | MIC (Staphylococcus aureus [3]): 0.25 µg/mL (≈ 0.383 µM) | MIC (Staphylococcus aureus [4]): 0.58 µg/mL (≈ 0.889 µM) | MIC (Escherichia coli [5]): 46 µg/mL (≈ 70.5 µM) | fraction unbound [6]: 0.027 | MIC (Escherichia coli [7]): 0.51 µg/mL (≈ 0.781 µM) | MIC (Haemophilus influenzae): 1 µg/mL (≈ 1.53 µM) | logD [9]: 2
